Test results: ChEMBL document CHEMBL1141563, “Novel inhibitors of the Gardos channel for the treatment of sickle cell disease” (J Med Chem, 2008)
≈ marks a conversion by molar mass, not a printed value.

Experiments:
Liver = assay: Intrinsic clearance in rat liver microsome S9 fraction as % compound remaining after incubation; assay type: ADME, subcellular
[1] = Solubility by shake-flask method; assay type: physicochemical
In short: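 Modified shake-flask method: about 1 mg compound shaken overnight in 1 mL PBS, pH 6.8. Supernatant analysed by LC/MS/MS; 2 measurements.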

[2] = target: T1, Intermediate conductance calcium-activated potassium channel protein 4 (Homo sapiens, UniProt O15554); assay: Inhibition of Gardos channel in human RBC assessed as inhibition of ionomycin-stimulated [86Rb] efflux
[3] = Half life in Sprague-Dawley rat at 1 mg/kg, iv or 10 mg/kg, po; assay type: ADME, organism-based; details: in vivo
In short: (§1)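 Male Sprague-Dawley rats (251–299 g), n = 3 per time point. Dosed 1 mg/Kg IV by tail vein in PEG-400/cremophor-EL, or 10 mg/Kg by oral gavage in 0.5% aqueous methylcellulose. Plasma sampled 0.08–24 h (IV) or 0.5–24 h (PO) and quantified by LC-MS, LLOQ 1 ng/mL. Noncompartmental analysis; Cmax and Tmax read from the data; AUC by linear-log trapezoidal rule.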

[4] = Tmax in Sprague-Dawley rat at 1 mg/kg, iv or 10 mg/kg, po; assay type: ADME, organism-based; details: in vivo; in short: as §1
[5] = Cmax in Sprague-Dawley rat at 1 mg/kg, iv or 10 mg/kg, po; assay type: ADME, organism-based; details: in vivo; in short: as §1
CYP3A4 = CYP3A4 (Homo sapiens, UniProt P08684); assay: Inhibition of CYP3A4 at 10 uM; assay type: ADME
Mus musculus [6] = assay: Effect on gardos channel activity in SAD1 mouse model assessed by measuring [86Rb]/L of cells at 20 mg/kg, po bid after 7 days; assay type: functional
Mus musculus [7] = assay: Effect on gardos channel activity in SAD1 mouse model assessed by measuring [86Rb]/L of cells at 20 mg/kg, po bid after 14 days; assay type: functional
Mus musculus [8] = assay: Effect on mean corpuscular hemoglobin concentration in SAD1 mouse model at 20 mg/kg, po bid after 7 days; assay type: functional
In short: (§2)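 Transgenic SAD-1 mice of both sexes, 3–6 months, 25–30 g, given vehicle or compound by oral gavage twice daily. Blood parameters taken at baseline and at days 7 and 14 (20 mg/kg arm) or days 11 and 21 (10 mg/kg arm). Hematocrit measured by micro-Hct centrifugation; cells washed three times in PBS (330 mOsm) at 25 °C.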

Mus musculus [9] = assay: Effect on mean corpuscular hemoglobin concentration in SAD1 mouse model at 20 mg/kg, po bid after 14 days; assay type: functional; in short: as §2
Mus musculus [10] = assay: Effect on hematocrit levels in SAD1 mouse model at 20 mg/kg, po bid after 7 days; assay type: functional; in short: as §2
Mus musculus [11] = assay: Effect on hematocrit levels in SAD1 mouse model at 20 mg/kg, po bid after 14 days; assay type: functional; in short: as §2
hERG (KCNH2) = hERG (KCNH2) (Homo sapiens, UniProt Q12809); assay: Inhibition of human ERG at 10 uM
Mus musculus [12] = assay: Effect on gardos channel activity in SAD1 mouse model at 10 mg/kg, po bid after 11 days; assay type: functional
Mus musculus [13] = assay: Effect on gardos channel activity in SAD1 mouse model at 10 mg/kg, po bid after 21 days; assay type: functional
Mus musculus [14] = assay: Effect on mean corpuscular hemoglobin concentration in SAD1 mouse model at 10 mg/kg, po bid after 11 days; assay type: functional; in short: as §2
Mus musculus [15] = assay: Effect on mean corpuscular hemoglobin concentration in SAD1 mouse model at 10 mg/kg, po bid after 21 days; assay type: functional; in short: as §2
Mus musculus [16] = assay: Effect on hematocrit levels in SAD1 mouse model at 10 mg/kg, po bid after 11 days; assay type: functional; in short: as §2
Mus musculus [17] = assay: Effect on hematocrit levels in SAD1 mouse model at 10 mg/kg, po bid after 21 days; assay type: functional; in short: as §2
[18] = Bioavailability in Sprague-Dawley rat at 1 mg/kg, iv or 10 mg/kg, po; assay type: ADME, organism-based; details: in vivo; in short: as §1
[19] = target: T1, Intermediate conductance calcium-activated potassium channel protein 4; assay: Inhibition of Gardos channel in human RBC assessed as […] at 10 uM

T1 sequence (O15554 whole entry): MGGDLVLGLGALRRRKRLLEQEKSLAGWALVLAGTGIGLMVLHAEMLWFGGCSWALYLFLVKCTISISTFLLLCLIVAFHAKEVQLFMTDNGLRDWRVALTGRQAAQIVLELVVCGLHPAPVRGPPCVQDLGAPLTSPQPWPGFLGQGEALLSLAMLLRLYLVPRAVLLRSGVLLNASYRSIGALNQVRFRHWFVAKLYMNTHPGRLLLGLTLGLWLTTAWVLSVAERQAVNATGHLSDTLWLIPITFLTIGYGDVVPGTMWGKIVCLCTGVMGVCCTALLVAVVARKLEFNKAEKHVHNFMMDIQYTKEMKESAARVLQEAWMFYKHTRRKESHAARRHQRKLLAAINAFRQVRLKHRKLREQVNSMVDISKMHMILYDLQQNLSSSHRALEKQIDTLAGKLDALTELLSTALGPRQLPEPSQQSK
Chain of CYP3A4 (P08684 whole entry): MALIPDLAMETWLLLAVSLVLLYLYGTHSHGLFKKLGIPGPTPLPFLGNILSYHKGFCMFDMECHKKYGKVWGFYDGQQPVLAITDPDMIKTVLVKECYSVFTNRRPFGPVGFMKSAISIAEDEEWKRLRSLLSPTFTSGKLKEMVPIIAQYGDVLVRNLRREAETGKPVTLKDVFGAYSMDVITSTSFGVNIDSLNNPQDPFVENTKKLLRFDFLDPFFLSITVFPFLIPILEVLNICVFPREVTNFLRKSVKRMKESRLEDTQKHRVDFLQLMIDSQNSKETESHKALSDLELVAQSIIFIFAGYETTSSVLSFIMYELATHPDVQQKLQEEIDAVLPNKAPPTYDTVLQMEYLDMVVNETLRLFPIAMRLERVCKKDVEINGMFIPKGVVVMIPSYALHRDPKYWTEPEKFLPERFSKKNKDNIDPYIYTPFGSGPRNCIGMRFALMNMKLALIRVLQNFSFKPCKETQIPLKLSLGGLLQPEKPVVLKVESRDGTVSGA
Chain of hERG (KCNH2) (Q12809 whole entry): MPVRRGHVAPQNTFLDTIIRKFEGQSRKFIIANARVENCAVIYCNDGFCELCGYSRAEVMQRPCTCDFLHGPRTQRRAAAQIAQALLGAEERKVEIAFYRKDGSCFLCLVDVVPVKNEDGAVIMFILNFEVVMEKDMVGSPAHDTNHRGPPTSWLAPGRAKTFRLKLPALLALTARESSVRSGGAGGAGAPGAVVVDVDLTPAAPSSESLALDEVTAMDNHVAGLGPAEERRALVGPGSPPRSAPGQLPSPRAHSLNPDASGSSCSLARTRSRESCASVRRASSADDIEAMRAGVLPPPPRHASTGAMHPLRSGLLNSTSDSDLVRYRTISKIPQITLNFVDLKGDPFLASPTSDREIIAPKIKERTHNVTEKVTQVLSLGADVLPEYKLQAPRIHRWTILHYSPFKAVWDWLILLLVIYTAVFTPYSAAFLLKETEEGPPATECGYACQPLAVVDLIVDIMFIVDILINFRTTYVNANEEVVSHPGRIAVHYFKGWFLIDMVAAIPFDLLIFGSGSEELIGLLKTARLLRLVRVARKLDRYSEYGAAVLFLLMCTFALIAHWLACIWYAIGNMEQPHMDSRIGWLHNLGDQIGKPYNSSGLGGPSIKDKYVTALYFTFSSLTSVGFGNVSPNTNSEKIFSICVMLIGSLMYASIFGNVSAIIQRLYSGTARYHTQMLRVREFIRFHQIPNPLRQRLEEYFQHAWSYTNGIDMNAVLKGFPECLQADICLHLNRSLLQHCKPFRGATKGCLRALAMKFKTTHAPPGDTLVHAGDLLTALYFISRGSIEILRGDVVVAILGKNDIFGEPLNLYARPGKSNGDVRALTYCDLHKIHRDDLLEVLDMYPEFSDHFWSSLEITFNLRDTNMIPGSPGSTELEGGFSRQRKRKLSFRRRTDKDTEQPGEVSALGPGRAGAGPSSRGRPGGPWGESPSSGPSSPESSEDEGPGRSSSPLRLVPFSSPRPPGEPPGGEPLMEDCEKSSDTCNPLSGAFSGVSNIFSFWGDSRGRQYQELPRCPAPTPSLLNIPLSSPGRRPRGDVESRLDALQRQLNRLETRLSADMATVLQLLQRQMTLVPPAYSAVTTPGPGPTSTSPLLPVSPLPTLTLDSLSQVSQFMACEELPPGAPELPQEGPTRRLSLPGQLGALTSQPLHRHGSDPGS

Row | SMILES | Compound remaining (Liver) [%] | solubility thermodynamic [1] [µM] | IC50 [2] [nM] | also measured
1 | NC(=O)C(c1ccccc1)(c1ccccc1)c1ccccc1F | 61 | 10.6 (≈ 3.24 µg/mL) |  | 
2 | COC(=O)C(c1ccccc1)(c1ccccc1)c1ccccc1 |  |  | 330 | 
3 | c1ccc(C(C2=NCCO2)(c2ccccc2)c2ccccc2)cc1 |  |  | 4300 | 
4 | NC(=O)C(c1ccccc1)(c1ccccc1F)c1ccccc1F | 48 | > 31 | 30 | 
5 | CCNC(=O)C(c1ccccc1)(c1ccccc1)c1ccccc1 |  |  | 1750 | 
6 | CNC(=O)C(c1ccccc1)(c1ccccc1)c1ccccc1 |  |  | 550 | inhibition at 10 µM (hERG (KCNH2)): < 20%; inhibition at 10 µM (CYP3A4): < 20%
7 | O=C(O)C(c1ccccc1)(c1ccccc1)c1ccccc1 |  |  | > 10000 | 
8 | CN(C)C(=O)C(c1ccccc1)(c1ccccc1)c1ccccc1 |  |  | 3150 | 
9 | O=C1Nc2ccccc2C1(c1ccccc1)c1ccccc1 |  |  |  | inhibition [19]: < 20%

Continued, in another order:

Row | Compound remaining (Liver) [%] | solubility thermodynamic [1] [µM] | IC50 [2] [nM] | SMILES | also measured
10 | 44 | 1.8 (≈ 0.582 µg/mL) |  | NC(=O)C(c1ccccc1)(c1ccccc1)c1ccc(F)cc1F | 
11 | 19 | 4.1 (≈ 1.4 µg/mL) | 17 | NC(=O)C(c1ccc(F)cc1)(c1ccc(F)cc1)c1cccc(F)c1 | 
12 | 63 | 4.3 (≈ 1.39 µg/mL) | 14 | NC(=O)C(c1ccccc1)(c1ccccc1)c1ccc(F)c(F)c1 | 
13 | 25 | 2.6 (≈ 0.887 µg/mL) | 14 | NC(=O)C(c1ccc(F)cc1)(c1ccc(F)cc1)c1ccc(F)cc1 | 
14 | 40 | 5.8 (≈ 1.88 µg/mL) | 9 | NC(=O)C(c1ccccc1)(c1ccc(F)cc1)c1ccccc1F (stereo unspecified) | half-life [3]: 2.5 h; Tmax [4]: 2 h; Cmax [5]: 250 ng/mL; inhibition at 10 µM (CYP3A4): < 20%; Activity (Mus musculus [6]): 4 mmol; Activity (Mus musculus [7]): 2 mmol; Activity (Mus musculus [8]): 34 g/dL; Activity (Mus musculus [9]): 27 g/dL; Activity (Mus musculus [10]): 44.5%; Activity (Mus musculus [11]): 47%
15 |  |  | 15 | NC(=O)C(c1ccc(F)cc1)(c1cccc(F)c1)c1cccc(F)c1 | 
16 | 43 | 1.2 (≈ 0.388 µg/mL) |  | NC(=O)C(c1ccccc1)(c1cccc(F)c1)c1cccc(F)c1 | 
17 | 58 | 2.9 (≈ 0.886 µg/mL) | 40 | NC(=O)C(c1ccccc1)(c1ccccc1)c1ccc(F)cc1 | 
18 | 51 | 3.8 (≈ 1.23 µg/mL) |  | NC(=O)C(c1ccccc1)(c1ccc(F)cc1)c1ccc(F)cc1 [SENICAPOC] | Activity (Mus musculus [12]): 3 mmol; Activity (Mus musculus [13]): 1.5 mmol; Activity (Mus musculus [14]): 29.5 g/dL; Activity (Mus musculus [15]): 30.3 g/dL; Activity (Mus musculus [16]): 50.9%; Activity (Mus musculus [17]): 49.9%; bioavailability [18]: 51%; half-life [3]: 1 h; Tmax [4]: 4 h; Cmax [5]: 400 ng/mL; inhibition at 10 µM (CYP3A4): < 20%
19 | 62 | 8.3 (≈ 2.83 µg/mL) | 10 | NC(=O)C(c1ccc(F)cc1)(c1ccc(F)cc1)c1ccccc1F | 
20 | 46 | 6.8 (≈ 2.32 µg/mL) | 15 | NC(=O)C(c1ccc(F)cc1)(c1ccccc1F)c1ccccc1F | 
21 | 36 | 3.4 (≈ 1.16 µg/mL) | 13 | NC(=O)C(c1cccc(F)c1)(c1cccc(F)c1)c1cccc(F)c1 | 
